# Results from ChEMBL document CHEMBL1122917, “Vinblastin-23-oyl amino acid derivatives: chemistry, physicochemical data, toxicity, and antitumor activities against P388 and L1210 leukemias” (J Med Chem, 1985).
# Columns and labels:
# Assay type in all cases: functional
# [1] = test system: Mus musculus; test: Number of survivors on 30th day at dose 55 mg/kg/day in 10 mice implanted with P388 leukemia cell line
# [2] = test system: Mus musculus; test: Number of survivors on 60th day at dose 60 mg/kg/day in 10 mice implanted with P388 leukemia cell line
# Outline: (§1)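 Female DBA2 mice inoculated iv on day 0 with 10^4 P388 cells; single iv treatment on day 1 with drug as sulfate salt in physiological saline. Survival followed; %ILS from all deaths and survivors as (T/C × 100) − 100, maximal MST 30 days; survivors counted on days 30 and 60. Most experiments confirmed three times.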
# [3] = test system: Mus musculus; test: Number of survivors of DBA2 mice on 60th day after inoculation with L1210 leukemia cell line intravenously at a dose of 60 mg/kg/day; 0/10; settings: route intravenous
# [4] = test system: Mus musculus; test: Number of survivors of DBA2 mice on 30th day after inoculation with L1210 leukemia cell line intravenously at a dose of 75 mg/kg/day; 0/10; settings: route intravenous
# [5] = test system: Mus musculus; test: Number of survivors of DBA2 mice on 30th day after inoculation with L1210 leukemia cell line intravenously at a dose of 55 mg/kg/day; 0/10; settings: route intravenous
# [6] = test system: Mus musculus; test: Number of survivors on 60th day at dose 75 mg/kg/day in 10 mice implanted with P388 leukemia cell line
# [7] = test system: Mus musculus; test: Number of survivors on 60th day at dose 80 mg/kg/day in 10 mice implanted with P388 leukemia cell line
# [8] = test system: Mus musculus; test: Percent increase in life span at dose 50 mg/kg/day in 10 mice implanted with P388 leukemia cell line; outline: as §1
# [9] = test system: Mus musculus; test: Number of survivors of DBA2 mice on 30th day after inoculation with L1210 leukemia cell line intravenously at a dose of 70 mg/kg/day; 0/10; settings: route intravenous
# [10] = test system: Mus musculus; test: Number of survivors of DBA2 mice on 30th day after inoculation with L1210 leukemia cell line intravenously at a dose of 60 mg/kg/day; 0/10; settings: route intravenous
# [11] = test system: Mus musculus; test: Percent increase in life span of DBA2 mice after inoculation with L1210 leukemia intravenously at a dose of 75 mg/kg per day; settings: route intravenous
# [12] = test system: Mus musculus; test: Percent increase in life span of DBA2 mice after inoculation with L1210 leukemia intravenously at a dose of 65 mg/kg per day; settings: route intravenous
# Outline: (§2)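 Female DBA2 mice inoculated iv on day 0 with 10^4 L1210 cells; drugs given iv as sulfate salts in physiological saline, mostly once on day 1. %ILS from all deaths and survivors as (T/C × 100) − 100; survivors scored on days 30 and 60.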
# [13] = test system: Mus musculus; test: Number of survivors of DBA2 mice on 60th day after inoculation with L1210 leukemia cell line intravenously at a dose of 55 mg/kg/day; 0/10; settings: route intravenous
# [14] = test system: Mus musculus; test: Number of survivors of DBA2 mice on 60th day after inoculation with L1210 leukemia cell line intraperitoneally at a dose of 75 mg/kg/day; 0/10; settings: route intraperitoneal
# [15] = test system: Mus musculus; test: Number of survivors on 30th day at dose 60 mg/kg/day in 10 mice implanted with P388 leukemia cell line
# [16] = test system: Mus musculus; test: Percent increase in life span at dose 80 mg/kg/day in 10 mice implanted with P388 leukemia cell line; outline: as §1
# [17] = test system: Mus musculus; test: Number of survivors of DBA2 mice on 30th day after inoculation with L1210 leukemia cell line intravenously at a dose of 65 mg/kg/day; 0/10; settings: route intravenous
# [18] = test system: Mus musculus; test: Number of survivors on 60th day at dose 55 mg/kg/day in 10 mice implanted with P388 leukemia cell line
# [19] = test system: Mus musculus; test: Percent increase in life span at dose 60 mg/kg/day in 10 mice implanted with P388 leukemia cell line; outline: as §1
# [20] = test system: Mus musculus; test: Percent increase in life span of DBA2 mice after inoculation with L1210 leukemia intravenously at a dose of 70 mg/kg per day; settings: route intravenous; outline: as §2
# [21] = test system: Mus musculus; test: Number of survivors on 30th day at dose 50 mg/kg/day in 10 mice implanted with P388 leukemia cell line
# [22] = test system: Mus musculus; test: Percent increase in life span at dose 75 mg/kg/day in 10 mice implanted with P388 leukemia cell line
# [23] = test system: Mus musculus; test: Number of survivors on 30th day at dose 80 mg/kg/day in 10 mice implanted with P388 leukemia cell line
# [24] = test system: Mus musculus; test: Percent increase in life span of DBA2 mice after inoculation with L1210 leukemia intravenously at a dose of 60 mg/kg per day; settings: route intravenous; outline: as §2
# [25] = test system: Mus musculus; test: Number of survivors on 30th day at dose 75 mg/kg/day in 10 mice implanted with P388 leukemia cell line
# [26] = test system: Mus musculus; test: Number of survivors of DBA2 mice on 60th day after inoculation with L1210 leukemia cell line intraperitoneally at a dose of 70 mg/kg/day; 0/10; settings: route intraperitoneal
# [27] = test system: Mus musculus; test: Percent increase in life span at dose 55 mg/kg/day in 10 mice implanted with P388 leukemia cell line; outline: as §1
# [28] = test system: Mus musculus; test: Percent increase in life span of DBA2 mice after inoculation with L1210 leukemia intravenously at a dose of 55 mg/lg per day
# [29] = test system: Mus musculus; test: Number of survivors of DBA2 mice on 60th day after inoculation with L1210 leukemia cell line intravenously at a dose of 65 mg/kg/day; 0/10; settings: route intravenous
# [30] = test system: Mus musculus; test: Number of survivors on 60th day at dose 50 mg/kg/day in 10 mice implanted with P388 leukemia cell line
smiles,measurement,setting,value
CCOC(=O)[C@H](Cc1ccccc1)NC(=O)[C@@]1(O)[C@H](O)[C@]2(CC)C=CCN3CC[C@@]4(c5cc([C@@]6(C(=O)OC)C[C@H]7C[N@](CCc8c6[nH]c6ccccc86)C[C@](O)(CC)C7)c(OC)cc5N(C)[C@@]14C)[C@@H]32,Survivors,[1],1
same,Survivors,[2],0
same,Survivors,[3],0
same,Survivors,[4],0
same,Survivors,[5],0
same,Survivors,[6],0
same,Survivors,[7],0
same,ILS at 50 mg/kg/day,[8],21.5%
same,Survivors,[9],0
same,Survivors,[10],0
same,ILS at 75 mg/kg/day,[11],25%
same,ILS at 65 mg/kg/day,[12],3.5%
same,Survivors,[13],0
same,Survivors,[14],0
same,Survivors,[15],0
same,ILS at 80 mg/kg/day,[16],41.7%
same,Survivors,[17],0
same,Survivors,[18],0
same,ILS at 60 mg/kg/day,[19],13.3%
same,ILS at 70 mg/kg/day,[20],13%
same,Survivors,[21],1
same,ILS at 75 mg/kg/day,[22],26.6%
same,Survivors,[23],0
same,ILS at 60 mg/kg/day,[24],13.9%
same,Survivors,[25],0
same,Survivors,[26],0
same,ILS at 55 mg/kg/day,[27],36.4%
same,ILS,[28],0%
same,Survivors,[29],0
same,Survivors,[30],1
